The text below walks through data of ChEMBL document CHEMBL4613286, “Developing Cyclic Opioid Analogues: Fluorescently Labeled Bioconjugates of Biphalin” (ACS Med Chem Lett, 2020).

For assay [1], the target named is T1, Mu-type opioid receptor (Homo sapiens, UniProt P35372). Kind of assay: Displacement of [3H]diprenorphine human MOR expressed in CHO cell membranes after 1 hr by micro beta2 scintillation counting method. In kind it is cell-based. On the technique in general: Loss of bound radioactivity is the signal in a displacement assay; it reports binding, not function.

Assay [2] deals with T2, Delta-type opioid receptor (Homo sapiens, UniProt P41143). Kind of assay: Agonist activity at human DOR expressed in CHO cell membranes after 1 hr by [35S]GTPgammaS binding assay relative to SNC80. In kind it is functional. The method, boiled down: (§1)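 Membranes (15 μg protein) from CHO cells stably expressing human DOR, MOR or KOR, grown in DMEM/F12 with 10% heat-inactivated FBS and G418 selection. Concentration curves of agonist incubated with 0.1 nM 35S-GTPγS for 1 h at 30 °C, then filtered and scintillation counted. […] EC50 and Emax from 3-parameter fit, Hill slope fixed at 1. Mean ± SEM, N = 3.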

Assay [3] deals with T3, Kappa-type opioid receptor (Homo sapiens, UniProt P41145). Kind of assay: Agonist activity at human KOR expressed in CHO cell membranes after 1 hr by [35S]GTPgammaS binding assay. In kind it is functional. The method, boiled down:
as §1

A further assay is filed under the species Homo sapiens. Kind of assay: Selectivity index, ratio of Ki for displacement of [3H]diprenorphine human mu opioid receptor expressed in CHO cell membranes to Ki for displacement of [3H]diprenorphine human delta opioid receptor expressed in CHO cell membranes.
Assay [4] addresses T3, Kappa-type opioid receptor. As to the kind of experiment: Agonist activity at human KOR expressed in CHO cell membranes after 1 hr by [35S]GTPgammaS binding assay relative to U50,488. In kind it is functional. An outline of the steps:
as §1

In assay [5] the target is T1, Mu-type opioid receptor. Kind of assay: Agonist activity at human MOR expressed in CHO cell membranes after 1 hr by [35S]GTPgammaS binding assay. In kind it is functional. The method, boiled down:
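Membranes (15 μg protein) from CHO cells stably expressing human DOR, MOR or KOR, grown in DMEM/F12 with 10% heat-inactivated FBS and G418 selection. Concentration curves of agonist incubated with 0.1 nM 35S-GTPγS for 1 h at 30 °C, then filtered and scintillation counted. EC50 and Emax from 3-parameter fit, Hill slope fixed at 1. Mean ± SEM, N = 3.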

Assay [6] concerns the target T2, Delta-type opioid receptor. As to the kind of experiment: Agonist activity at human DOR expressed in CHO cell membranes after 1 hr by [35S]GTPgammaS binding assay. In kind it is functional. The method, boiled down:
as §1

The target in assay [7] is T2, Delta-type opioid receptor. Kind of assay: Displacement of [3H]diprenorphine human delta opioid receptor expressed in CHO cell membranes after 1 hr by micro beta2 scintillation counting method.
Assay [8] deals with T1, Mu-type opioid receptor. As to the kind of experiment: Agonist activity at human MOR expressed in CHO cell membranes after 1 hr by [35S]GTPgammaS binding assay relative to DAMGO. In kind it is functional. An outline of the steps:
as §1
A general note: GTPγS is a poorly hydrolysed GTP analogue; its binding reports G protein activation.

Assay [9] deals with T3, Kappa-type opioid receptor. As to the kind of experiment: Displacement of [3H]diprenorphine human kappa opioid receptor expressed in CHO cell membranes after 1 hr by micro beta2 scintillation counting method. An outline of the steps:
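Membranes (20–25 μg protein) from CHO cells expressing human DOR or KOR were incubated 1 h at rt with concentration curves of compound and fixed 3H-diprenorphine (1.2–4.6 nM). Incubations ended by rapid GF/B filtration, then scintillation counted. […] Ki from one-site competition fit using the radioligand KD measured in each cell line. Mean ± SEM, N = 3.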

pEC50, pKi: −log10 of the molar value. Bounds are passed on as bounds.

T1 sequence (P35372 whole entry): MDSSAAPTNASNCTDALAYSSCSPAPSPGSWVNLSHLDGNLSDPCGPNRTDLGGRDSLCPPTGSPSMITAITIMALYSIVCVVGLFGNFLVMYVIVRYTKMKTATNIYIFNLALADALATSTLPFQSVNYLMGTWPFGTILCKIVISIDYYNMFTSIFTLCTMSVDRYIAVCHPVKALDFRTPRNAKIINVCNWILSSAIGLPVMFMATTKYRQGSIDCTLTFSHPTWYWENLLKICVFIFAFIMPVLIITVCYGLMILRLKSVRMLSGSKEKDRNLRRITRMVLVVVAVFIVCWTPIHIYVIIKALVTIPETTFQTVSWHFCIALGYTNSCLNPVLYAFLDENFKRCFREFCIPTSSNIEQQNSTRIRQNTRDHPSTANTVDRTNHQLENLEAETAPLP
T3 sequence (P41145 whole entry): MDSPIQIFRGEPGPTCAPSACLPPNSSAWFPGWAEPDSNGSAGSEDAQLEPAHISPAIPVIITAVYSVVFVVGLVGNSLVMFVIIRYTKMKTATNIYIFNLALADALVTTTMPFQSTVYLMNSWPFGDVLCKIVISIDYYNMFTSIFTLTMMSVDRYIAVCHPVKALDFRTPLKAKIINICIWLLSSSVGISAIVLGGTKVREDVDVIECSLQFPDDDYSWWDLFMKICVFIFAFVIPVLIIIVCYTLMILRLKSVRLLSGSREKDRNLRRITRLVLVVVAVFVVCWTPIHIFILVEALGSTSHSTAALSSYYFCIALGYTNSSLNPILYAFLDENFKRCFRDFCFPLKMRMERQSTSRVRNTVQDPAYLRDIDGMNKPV
T2 sequence (P41143 whole entry): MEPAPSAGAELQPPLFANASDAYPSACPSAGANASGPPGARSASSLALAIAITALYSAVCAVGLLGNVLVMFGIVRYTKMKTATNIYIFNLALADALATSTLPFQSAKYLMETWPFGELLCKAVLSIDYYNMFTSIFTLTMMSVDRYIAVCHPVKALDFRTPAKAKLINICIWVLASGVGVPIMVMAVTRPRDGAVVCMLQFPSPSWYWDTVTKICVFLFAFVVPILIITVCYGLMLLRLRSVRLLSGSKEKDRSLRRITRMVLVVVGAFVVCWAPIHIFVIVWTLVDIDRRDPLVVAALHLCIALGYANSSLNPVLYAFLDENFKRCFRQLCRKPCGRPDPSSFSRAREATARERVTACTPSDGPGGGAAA

As usually defined, the pKi is −log10 of the Ki, conventionally taken in molar units. Low readings indicate a high Ki, high ones a low Ki. By Emax is commonly meant the size of the effect at its maximum, as opposed to the concentration needed. What is called pEC50 is the EC50 on a negative log10 scale, so that one unit is a factor of ten. As to `CN(C)c1cccc2c(S(=O)(=O)NCCN3C(=O)C4=C(SC[C@@H](NC(=O)[C@@H](N)Cc5ccc(O)cc5)C(=O)NCC(=O)N[C@@H](Cc5ccccc5)C(=O)NNC(=O)[C@H](Cc5ccccc5)NC(=O)CNC(=O)[C@H](NC(=O)[C@@H](N)Cc5ccc(O)cc5)CS4)C3=O)cccc12`, the pKi is 7.04 on Mu-type opioid receptor [1], 7.82 in assay [7] and below 5.48 in [9]. In addition, the Emax in assay [2] is 47%; in [4], 46%; at Mu-type opioid receptor [8] it was 79%. Besides, the pEC50 in assay [3] was 6.34; on Mu-type opioid receptor [5], 7.68; in assay [6], 7.40. In addition, the Ratio Ki in the assay listed under Homo sapiens is 5 to 8.

Turning to `Cc1cc(=O)oc2ccc(N3C(=O)C4=C(SC[C@@H](NC(=O)[C@@H](N)Cc5ccc(O)cc5)C(=O)NCC(=O)N[C@@H](Cc5ccccc5)C(=O)NNC(=O)[C@H](Cc5ccccc5)NC(=O)CNC(=O)[C@H](NC(=O)[C@@H](N)Cc5ccc(O)cc5)CS4)C3=O)cc12`, the figures for the pKi (at Mu-type opioid receptor [1]; in [7]; in assay [9]) were 6.10, 6.92 and below 5.48, respectively. The Emax was determined as 55% in [2], 50% in assay [4] and 80% on Mu-type opioid receptor [8]. The pEC50 in [3] is 5.39; at Mu-type opioid receptor [5] it was 6.54; in assay [6], 6.72. Also, the Ratio Ki in the assay listed under Homo sapiens lay within 5 to 8.

On to `Cc1cc(=O)oc2cc(NC(=O)CCN3C(=O)C4=C(SC[C@@H](NC(=O)[C@@H](N)Cc5ccc(O)cc5)C(=O)NCC(=O)N[C@@H](Cc5ccccc5)C(=O)NNC(=O)[C@H](Cc5ccccc5)NC(=O)CNC(=O)[C@H](NC(=O)[C@@H](N)Cc5ccc(O)cc5)CS4)C3=O)ccc12`, for which the results for the pKi (on Mu-type opioid receptor [1]; in [7]; in assay [9]) were 6.29, 7.01 and below 5.48, respectively. Further, the Emax in assay [2] was found to be 62%; in [4], 60%; at Mu-type opioid receptor [8], 120%. In addition, the pEC50 in [3] is 6.00; at Mu-type opioid receptor [5] it was 6.57; in [6], 6.60. Moreover, the Ratio Ki in the assay filed under Homo sapiens lay within 5 to 8.
